In brackets after ≈: the same amount, converted by molar mass.
What was measured:
[1] = biological target: Tyrosine-protein kinase JAK1 (Homo sapiens, UniProt P23458); test: Inhibition of recombinant GST tagged JAK1 protein after 60 mins using FITC-Ahx-KKSRGDYMTMQIG-NH2 substrate
[2] = biological target: Non-receptor tyrosine-protein kinase TYK2 (Homo sapiens, UniProt P29597); test: Inhibition of recombinant GST tagged TYK2 protein after 60 mins using FITC-Ahx-KKSRGDYMTMQIG-NH2 substrate
[3] = biological target: Tyrosine-protein kinase JAK2 (Homo sapiens, UniProt O60674)
Tyrosine-protein kinase JAK2, sequence (O60674 whole entry): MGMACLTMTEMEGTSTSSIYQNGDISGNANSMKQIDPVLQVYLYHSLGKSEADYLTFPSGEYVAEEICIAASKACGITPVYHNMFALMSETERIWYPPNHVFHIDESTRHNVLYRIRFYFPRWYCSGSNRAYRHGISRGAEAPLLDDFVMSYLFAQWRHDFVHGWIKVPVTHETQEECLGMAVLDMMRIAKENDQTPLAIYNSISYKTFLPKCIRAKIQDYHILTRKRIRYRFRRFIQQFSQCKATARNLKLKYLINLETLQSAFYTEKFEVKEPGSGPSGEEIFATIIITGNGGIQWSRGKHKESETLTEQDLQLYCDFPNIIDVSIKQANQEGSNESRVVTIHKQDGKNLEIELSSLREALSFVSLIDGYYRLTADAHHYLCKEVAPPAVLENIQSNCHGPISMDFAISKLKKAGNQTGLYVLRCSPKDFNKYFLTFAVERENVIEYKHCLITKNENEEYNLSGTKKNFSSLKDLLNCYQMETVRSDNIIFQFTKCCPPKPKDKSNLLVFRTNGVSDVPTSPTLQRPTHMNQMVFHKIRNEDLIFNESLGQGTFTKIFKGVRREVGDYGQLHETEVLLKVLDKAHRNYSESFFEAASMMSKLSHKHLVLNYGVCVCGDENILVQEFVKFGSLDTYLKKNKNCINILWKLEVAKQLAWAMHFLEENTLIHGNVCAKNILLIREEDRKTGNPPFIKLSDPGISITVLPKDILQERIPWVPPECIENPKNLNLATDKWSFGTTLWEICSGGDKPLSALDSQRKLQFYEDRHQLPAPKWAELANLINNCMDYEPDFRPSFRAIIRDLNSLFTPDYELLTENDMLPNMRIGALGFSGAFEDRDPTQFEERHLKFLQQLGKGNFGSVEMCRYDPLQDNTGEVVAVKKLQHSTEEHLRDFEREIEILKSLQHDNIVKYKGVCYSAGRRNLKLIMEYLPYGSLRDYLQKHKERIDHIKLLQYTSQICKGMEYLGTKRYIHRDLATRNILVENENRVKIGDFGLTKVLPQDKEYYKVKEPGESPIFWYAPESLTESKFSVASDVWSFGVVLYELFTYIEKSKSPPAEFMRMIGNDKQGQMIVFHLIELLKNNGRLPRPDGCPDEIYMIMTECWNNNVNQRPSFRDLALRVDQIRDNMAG

[4] = AUC in rat at 1 mg/kg, iv after 48 hrs by MS/MS analysis; format: ADME, organism-based; set-up: time < 48 hr, dose 1 mg/kg, route intravenous; conditions: plasma
Procedure, shortened: (§1)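 Conscious, fed, permanently cannulated female rats, n=4; 1 mg/kg iv via femoral vein in 30% NMP/PEG200, and 3 mg/kg po by gavage in 50% aqueous PEG200, crossover with 48 h washout. Arterial blood was sampled for 48 h (iv) or 24 h (po), precipitated with CH3CN, and measured by C18 HPLC-MS/MS.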

[5] = Volume of distribution at steady state in rat at 1 mg/kg, iv or 3 mg/kg, po by MS/MS analysis; format: ADME, organism-based; conditions: in vivo, read-out: Vdss; procedure, shortened: as §1
[6] = Tmax in rat at 3 mg/kg, po or 1 mg/kg, iv by MS/MS analysis; format: ADME, organism-based; conditions: in vivo; procedure, shortened: as §1
[7] = Oral bioavailability in rat at 3 mg/kg after 24 hrs by MS/MS analysis; format: ADME, organism-based; conditions: in vivo; procedure, shortened: as §1
[8] = Clearance in rat at 1 mg/kg, iv after 48 hrs by MS/MS analysis; conditions: in vivo
[9] = Growth inhibition of human SET2 cells expressing JAK2V617F mutant after 72 hrs by colorimetric WST1 assay; format: functional; conditions: SET-2, 72 h
Procedure, shortened: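 Megakaryoblastic SET-2 cells were grown in RPMI with 10% FCS, 2 mM L-glutamine and 1% penicillin/streptomycin. Cells were exposed to an 8-point compound concentration range for 72 h. Proliferation was read by WST-1 colorimetric viability, relative to DMSO vehicle controls.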

[10] = Aqueous solubility at pH 6.8; format: physicochemical
[11] = Partition coefficient, log P of the compound; format: physicochemical; conditions: octanol/water
[12] = Cmax in rat at 3 mg/kg, po or 1 mg/kg, iv by MS/MS analysis; format: ADME, organism-based; conditions: in vivo; procedure, shortened: as §1
[13] = Half life in rat at 1 mg/kg, iv after 48 hrs by MS/MS analysis; conditions: in vivo
[14] = Dissociation constant, pKa of the compound; format: physicochemical
[15] = biological target: T1, Tyrosine-protein kinase JAK3 (Homo sapiens, UniProt P52333)
T1 sequence (P52333 whole entry): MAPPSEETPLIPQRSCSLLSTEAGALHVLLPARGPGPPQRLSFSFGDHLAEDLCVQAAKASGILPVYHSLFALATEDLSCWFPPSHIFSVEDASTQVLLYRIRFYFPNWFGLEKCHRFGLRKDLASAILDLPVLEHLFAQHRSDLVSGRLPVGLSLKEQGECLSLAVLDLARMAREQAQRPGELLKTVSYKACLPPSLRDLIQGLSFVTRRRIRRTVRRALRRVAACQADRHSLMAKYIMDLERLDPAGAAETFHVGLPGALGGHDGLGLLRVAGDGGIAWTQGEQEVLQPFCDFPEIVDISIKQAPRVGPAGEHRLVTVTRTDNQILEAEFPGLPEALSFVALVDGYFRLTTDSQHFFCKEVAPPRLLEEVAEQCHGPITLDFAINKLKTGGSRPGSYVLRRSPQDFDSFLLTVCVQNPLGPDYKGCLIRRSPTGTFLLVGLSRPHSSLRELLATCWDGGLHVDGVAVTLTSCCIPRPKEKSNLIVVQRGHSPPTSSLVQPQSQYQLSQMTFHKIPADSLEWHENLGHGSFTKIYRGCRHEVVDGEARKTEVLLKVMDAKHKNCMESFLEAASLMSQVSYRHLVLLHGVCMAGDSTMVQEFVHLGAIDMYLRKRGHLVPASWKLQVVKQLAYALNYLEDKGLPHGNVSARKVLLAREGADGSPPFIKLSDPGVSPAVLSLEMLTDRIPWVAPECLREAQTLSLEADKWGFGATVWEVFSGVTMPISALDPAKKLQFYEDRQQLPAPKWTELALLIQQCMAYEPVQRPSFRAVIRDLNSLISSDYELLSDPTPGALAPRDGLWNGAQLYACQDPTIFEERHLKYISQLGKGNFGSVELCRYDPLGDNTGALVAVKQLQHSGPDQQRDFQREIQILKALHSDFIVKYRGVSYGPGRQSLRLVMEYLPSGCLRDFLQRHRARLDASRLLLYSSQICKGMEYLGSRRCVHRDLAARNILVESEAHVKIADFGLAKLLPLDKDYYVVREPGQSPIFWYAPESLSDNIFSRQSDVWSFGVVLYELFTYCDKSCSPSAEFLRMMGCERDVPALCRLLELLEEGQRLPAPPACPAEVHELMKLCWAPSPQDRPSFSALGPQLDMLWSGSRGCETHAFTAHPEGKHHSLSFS

[16] = biological target: Tyrosine-protein kinase ABL1 (Homo sapiens, UniProt P00519)
Tyrosine-protein kinase ABL1, sequence (P00519 whole entry): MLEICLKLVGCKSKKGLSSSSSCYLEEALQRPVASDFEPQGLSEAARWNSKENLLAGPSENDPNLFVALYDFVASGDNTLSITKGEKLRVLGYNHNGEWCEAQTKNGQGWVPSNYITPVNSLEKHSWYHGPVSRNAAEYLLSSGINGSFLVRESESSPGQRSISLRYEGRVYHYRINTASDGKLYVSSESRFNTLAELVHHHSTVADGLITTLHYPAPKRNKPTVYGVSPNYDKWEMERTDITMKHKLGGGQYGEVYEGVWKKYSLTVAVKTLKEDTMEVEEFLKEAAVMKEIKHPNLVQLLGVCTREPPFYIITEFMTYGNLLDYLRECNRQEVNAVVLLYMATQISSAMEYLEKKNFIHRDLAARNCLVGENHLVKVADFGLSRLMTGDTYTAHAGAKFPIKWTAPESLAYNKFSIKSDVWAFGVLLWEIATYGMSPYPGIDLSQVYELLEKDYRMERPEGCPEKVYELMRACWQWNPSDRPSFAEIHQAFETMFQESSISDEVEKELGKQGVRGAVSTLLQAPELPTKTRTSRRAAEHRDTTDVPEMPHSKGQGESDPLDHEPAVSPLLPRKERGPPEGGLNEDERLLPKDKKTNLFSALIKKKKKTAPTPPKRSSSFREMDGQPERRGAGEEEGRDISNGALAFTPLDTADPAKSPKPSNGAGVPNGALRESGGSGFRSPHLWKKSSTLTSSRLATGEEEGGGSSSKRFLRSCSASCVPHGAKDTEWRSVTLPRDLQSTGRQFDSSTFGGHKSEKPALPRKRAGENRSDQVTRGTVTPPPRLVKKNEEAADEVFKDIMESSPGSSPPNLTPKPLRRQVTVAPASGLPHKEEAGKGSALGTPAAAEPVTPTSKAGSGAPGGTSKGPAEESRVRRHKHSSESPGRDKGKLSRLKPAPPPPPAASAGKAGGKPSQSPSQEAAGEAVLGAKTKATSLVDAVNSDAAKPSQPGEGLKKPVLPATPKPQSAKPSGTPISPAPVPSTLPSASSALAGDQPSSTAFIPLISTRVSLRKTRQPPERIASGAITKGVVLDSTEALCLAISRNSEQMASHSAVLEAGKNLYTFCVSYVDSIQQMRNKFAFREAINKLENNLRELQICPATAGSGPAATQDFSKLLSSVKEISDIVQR

[17] = Volume of distribution in iv dosed rat; format: ADME, organism-based; conditions: in vivo
Procedure, shortened: (§2)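 Conscious rats given an iv bolus, then oral dosing at 3 mg/kg as a suspension in 0.5% carboxymethyl cellulose in bidistilled water. Clearance, volume of distribution, terminal half-life, oral AUC and bioavailability were derived.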

[18] = Terminal half life in iv dosed rat; format: ADME, organism-based; conditions: in vivo, read-out: beta t1/2 (converted); procedure, shortened: as §2
[19] = system: Rattus norvegicus; test: Oral bioavailability in rat at 3 mg/kg; format: ADME, organism-based; conditions: in vivo; procedure, shortened: as §2
[20] = system: Rattus norvegicus; test: AUC in rat at 3 mg/kg, po; format: ADME, organism-based, Plasma; set-up: dose 3 mg/kg, route oral; conditions: in vivo; procedure, shortened: as §2

Tyrosine-protein kinase JAK1, sequence (P23458 whole entry): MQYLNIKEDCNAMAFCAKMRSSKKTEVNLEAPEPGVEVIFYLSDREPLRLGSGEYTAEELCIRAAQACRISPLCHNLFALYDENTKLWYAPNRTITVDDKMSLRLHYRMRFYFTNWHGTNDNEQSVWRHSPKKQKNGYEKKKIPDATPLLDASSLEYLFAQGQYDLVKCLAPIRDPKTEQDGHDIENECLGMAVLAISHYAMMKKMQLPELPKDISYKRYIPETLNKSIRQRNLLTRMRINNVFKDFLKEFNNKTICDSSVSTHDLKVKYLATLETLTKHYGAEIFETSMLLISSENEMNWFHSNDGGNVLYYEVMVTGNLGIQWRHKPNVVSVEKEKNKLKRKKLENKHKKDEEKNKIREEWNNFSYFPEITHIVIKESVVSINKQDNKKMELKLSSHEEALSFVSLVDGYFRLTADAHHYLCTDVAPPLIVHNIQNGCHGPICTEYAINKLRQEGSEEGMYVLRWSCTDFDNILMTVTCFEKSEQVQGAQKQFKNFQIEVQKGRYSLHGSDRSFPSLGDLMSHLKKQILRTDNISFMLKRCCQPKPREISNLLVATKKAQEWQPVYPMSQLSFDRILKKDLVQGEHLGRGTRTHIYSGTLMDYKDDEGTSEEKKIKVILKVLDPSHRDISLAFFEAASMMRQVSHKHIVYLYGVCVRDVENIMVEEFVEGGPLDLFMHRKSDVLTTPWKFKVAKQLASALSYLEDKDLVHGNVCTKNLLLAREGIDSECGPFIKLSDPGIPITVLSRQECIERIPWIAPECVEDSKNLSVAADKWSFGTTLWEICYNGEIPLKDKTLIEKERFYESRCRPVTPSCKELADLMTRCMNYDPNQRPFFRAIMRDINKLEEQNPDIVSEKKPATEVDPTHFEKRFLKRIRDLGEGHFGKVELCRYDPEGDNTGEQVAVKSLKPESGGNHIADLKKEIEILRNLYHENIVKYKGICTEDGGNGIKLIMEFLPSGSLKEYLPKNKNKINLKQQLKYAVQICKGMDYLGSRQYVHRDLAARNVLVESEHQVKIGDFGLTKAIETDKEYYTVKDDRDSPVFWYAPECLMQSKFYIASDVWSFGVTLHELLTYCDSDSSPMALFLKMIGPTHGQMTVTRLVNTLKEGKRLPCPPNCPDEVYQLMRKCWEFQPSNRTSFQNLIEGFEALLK
Non-receptor tyrosine-protein kinase TYK2, sequence (P29597 whole entry): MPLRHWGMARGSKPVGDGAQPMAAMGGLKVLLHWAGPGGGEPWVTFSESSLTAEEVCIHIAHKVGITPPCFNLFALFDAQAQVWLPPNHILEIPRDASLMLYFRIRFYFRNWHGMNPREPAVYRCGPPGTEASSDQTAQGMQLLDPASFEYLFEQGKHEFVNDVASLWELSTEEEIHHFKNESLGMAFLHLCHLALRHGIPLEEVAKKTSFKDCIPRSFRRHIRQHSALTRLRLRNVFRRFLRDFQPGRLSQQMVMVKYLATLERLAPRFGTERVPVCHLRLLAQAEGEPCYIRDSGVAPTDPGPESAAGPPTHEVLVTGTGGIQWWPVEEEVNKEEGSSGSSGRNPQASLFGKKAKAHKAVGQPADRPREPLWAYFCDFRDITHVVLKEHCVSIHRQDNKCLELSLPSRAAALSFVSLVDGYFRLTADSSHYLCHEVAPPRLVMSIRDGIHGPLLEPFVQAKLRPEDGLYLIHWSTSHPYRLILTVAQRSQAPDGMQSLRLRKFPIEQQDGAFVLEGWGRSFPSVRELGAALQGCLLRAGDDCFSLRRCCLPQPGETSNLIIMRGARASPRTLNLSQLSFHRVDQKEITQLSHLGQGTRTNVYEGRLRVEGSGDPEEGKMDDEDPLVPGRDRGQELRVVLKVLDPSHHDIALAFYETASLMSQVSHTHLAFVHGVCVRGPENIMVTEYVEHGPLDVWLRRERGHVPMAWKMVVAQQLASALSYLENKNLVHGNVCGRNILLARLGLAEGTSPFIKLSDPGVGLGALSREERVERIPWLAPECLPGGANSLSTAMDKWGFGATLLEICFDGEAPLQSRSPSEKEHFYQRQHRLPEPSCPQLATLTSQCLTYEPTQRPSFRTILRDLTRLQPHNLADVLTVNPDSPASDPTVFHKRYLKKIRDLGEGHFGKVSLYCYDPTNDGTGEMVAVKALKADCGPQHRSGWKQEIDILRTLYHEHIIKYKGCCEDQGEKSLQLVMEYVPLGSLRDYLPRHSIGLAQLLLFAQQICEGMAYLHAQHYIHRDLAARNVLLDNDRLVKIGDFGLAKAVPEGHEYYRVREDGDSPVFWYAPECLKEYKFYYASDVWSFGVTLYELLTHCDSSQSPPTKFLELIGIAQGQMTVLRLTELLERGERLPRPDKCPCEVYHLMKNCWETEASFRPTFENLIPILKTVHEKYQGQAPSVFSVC

IC50 [1] [nM] | IC50 [2] [nM] | IC50 [3] [nM] | IC50 [15] [nM] | Compound | GI50 [9] [nM] | other results
460 | 1400 | 20 |  | COc1cc(-c2cnc3cccc(-c4ccc(C(=O)N5CCOCC5)c(C)c4)c3n2)cc(OC)c1OC |  | 
250 | 2200 | 20 |  | COc1cc(-c2cnc3cccc(-c4ccc(CN5CCOCC5)c(F)c4)c3n2)cc(OC)c1OC |  | 
28 | 94 | 4.3 | 166 | CN1CCN(c2ccc(-c3cnc4cccc(-c5cc(F)c(CN6CCOCC6)c(F)c5)c4n3)cc2)CC1 | 152 | AUC at 48 h [4]: 1.65 µM·h; Vd [5]: 18.9 L/kg; Tmax [6]: 5.8 h; bioavailability [7]: 100%; clearance at 48 h [8]: 19 mL/min/kg; solubility [10]: 4 µg/mL (≈ 7.76 µM); logP [11]: 4; Cmax [12]: 74 nM; half-life at 48 h [13]: 13.4 h; pKa [14]: 4.5
1200 | 4200 | 685 | 2700 | COc1cc(-c2cnc3cccc(-c4ccc(CN5CCOCC5)cc4C)c3n2)cc(OC)c1OC |  | 
4700 | 9300 |  | 9900 | COc1cc(-c2cnc3cccc(-c4ccc(CN5CCOCC5)cc4F)c3n2)cc(OC)c1OC |  | 
362 | 439 |  | 408 | Cc1cc(-c2cccc3ncc(-c4ccc(C(=O)N5CCOCC5)c(C)c4)nc23)ccc1CN1CCOCC1 |  | 
98 | 520 |  |  | COc1cc(-c2cnc3cccc(-c4ccc(CN5CCS(=O)(=O)CC5)cc4)c3n2)cc(OC)c1OC |  | 
> 10000 | > 10000 | 4200 | > 10000 | COc1cc(-c2cnc3cc(C)cc(-c4ccc(CC(=O)N5CCS(=O)(=O)CC5)cc4)c3n2)cc(OC)c1OC |  | 
940 | > 10000 | 101 | > 10000 | COc1cc(-c2cnc3cc(F)cc(-c4ccc(CC(=O)N5CCOCC5)cc4)c3n2)cc(OC)c1OC |  | 
390 | 2900 |  |  | COc1cc(-c2cnc3cccc(-c4ccc(C(=O)N5CCOCC5)cc4)c3n2)cc(OC)c1OC |  | 
89 |  | 7.1 | 232 | Cc1cc(-c2cnc3cccc(-c4ccc(CN5CCS(=O)(=O)CC5)cc4)c3n2)ccc1C(=O)N1CCN(C)CC1 | 96 | logP [11]: 2.8; pKa [14]: 3.9
1500 | > 10000 |  | > 10000 | COc1cc(-c2cnc3cccc(-c4ccc(CN5CCOCC5)cc4)c3n2)cc(OC)c1OC |  | 
190 | 520 | 12.5 | 630 | Cc1cc(-c2cnc3cccc(-c4ccc(CN5CCOCC5)c(F)c4)c3n2)ccc1C(=O)N1CCOCC1 | 226 | 
82 | 86 | 6.8 | 230 | CN1CCN(c2ccc(-c3cnc4cccc(-c5cc(F)c(CN6CCS(=O)(=O)CC6)c(F)c5)c4n3)cn2)CC1 | 98 | AUC at 48 h [4]: 0.76 µM·h; Vd [5]: 13.2 L/kg; Tmax [6]: 8 h; bioavailability [7]: 100%; clearance at 48 h [8]: 39 mL/min/kg; solubility [10]: 4 µg/mL (≈ 7.08 µM); logP [11]: 3.8; Cmax [12]: 47 nM; half-life at 48 h [13]: 4.8 h; pKa [14]: 3.6
 |  |  |  | Fc1cc(-c2cccc3ncc(-c4cnn(C5CCNCC5)c4)nc23)cc(F)c1CN1CCOCC1 | 88 | AUC at 48 h [4]: 1.47 µM·h; Vd [5]: 33 L/kg; Tmax [6]: 7 h; IC50 [16]: 80 nM; bioavailability [7]: 31%; solubility [10]: > 1500 µg/mL; Cmax [12]: 16 nM; pKa [14]: 5.5
60 | 120 | 3.1 | 130 | Cc1cc(-c2cnc3cccc(-c4cc(F)c(CN5CCOCC5)c(F)c4)c3n2)ccc1C(=O)N1CCOCC1 | 135 | 
91 |  | 13 |  | COc1cc(-c2cnc3cccc(-c4ccc(CC(=O)N5CCOCC5)cc4)c3n2)cc(OC)c1OC | 228 | 
1850 | 7130 |  |  | COc1cc(-c2cnc3cccc(-c4ccc(CN5CCOCC5)c(C)c4)c3n2)cc(OC)c1OC |  | 
35 | 340 |  |  | COc1cc(-c2cnc3cccc(-c4ccc(CC(=O)N5CCS(=O)(=O)CC5)cc4)c3n2)cc(OC)c1OC | 119 | 
130 | 640 |  | 1300 | CNS(=O)(=O)c1ccc(-c2cccc3ncc(-c4cc(OC)c(OC)c(OC)c4)nc23)cc1 |  | Vd [17]: 6.75 L/kg; half-life [18]: 1.69 h; F [19]: 34%; AUC [20]: 4 µg·min/mL
